ChEMBL document CHEMBL5055631, “Antitumor properties of novel sesquiterpene lactone analogs as NFκB inhibitors that bind to the IKKβ ubiquitin-like domain (ULD)” (Eur J Med Chem, 2021)
Active and inactive are the calls of the source. The calls are words filed in the database; no cut-off is given here.

Legend:
A498 = experiment: Anticancer activity against human A498 cells assessed as cell growth inhibition incubated for 48 hrs by SRB method; assay type: functional
Procedure, shortened: (§1)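 NCI-60 panel (DTP). Cells in RPMI 1640 with 5% FBS, 2 mM L-glutamine, seeded at 5,000–40,000 per well by doubling time and preincubated 24 h at 37 °C, 5% CO2. Time-zero plates TCA-fixed. DMSO stocks diluted in medium with gentamicin, tested at 100 μM, 10 μM, 1 μM, 0.1 μM and 10 nM for 48 h. Cells fixed with cold TCA, stained with SRB, absorbance read at 515 nm.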

[1] = molecular target: Transcription factor p65 (Homo sapiens) (UniProt Q04206); experiment: Inhibition of TNFalpha-induced p65 phosphorylation in human OV-MD-231 cells at 2 uM by ELISA assay; assay type: cell-based
Chain of Transcription factor p65 (Homo sapiens) (Q04206 whole entry): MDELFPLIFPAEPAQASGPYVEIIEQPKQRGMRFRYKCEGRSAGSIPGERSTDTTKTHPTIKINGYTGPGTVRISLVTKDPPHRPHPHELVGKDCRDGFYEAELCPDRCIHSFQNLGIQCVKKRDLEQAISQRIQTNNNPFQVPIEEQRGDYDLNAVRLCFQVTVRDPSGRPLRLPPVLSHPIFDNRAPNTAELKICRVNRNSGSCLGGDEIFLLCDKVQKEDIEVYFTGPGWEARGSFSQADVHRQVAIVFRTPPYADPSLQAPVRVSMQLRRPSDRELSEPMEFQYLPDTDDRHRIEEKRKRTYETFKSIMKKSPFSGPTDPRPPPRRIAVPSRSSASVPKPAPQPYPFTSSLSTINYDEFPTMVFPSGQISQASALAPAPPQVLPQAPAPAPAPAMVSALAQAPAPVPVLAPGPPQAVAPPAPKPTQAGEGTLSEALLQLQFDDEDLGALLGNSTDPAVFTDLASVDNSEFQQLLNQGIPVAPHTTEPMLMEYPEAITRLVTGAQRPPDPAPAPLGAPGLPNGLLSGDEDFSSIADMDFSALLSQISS

IGROV-1 = experiment: Anticancer activity against human IGROV-1 cells assessed as cell growth inhibition incubated for 48 hrs by SRB method; assay type: functional; procedure, shortened: as §1
T47D = experiment: Anticancer activity against human T47D cells assessed as cell growth inhibition incubated for 48 hrs by SRB method; assay type: functional; procedure, shortened: as §1
OVCAR-5 = experiment: Anticancer activity against human OVCAR-5 cells assessed as cell growth inhibition incubated for 48 hrs by SRB method; assay type: functional
CAKI-1 = experiment: Anticancer activity against human CAKI-1 cells assessed as cell growth inhibition incubated for 48 hrs by SRB method; assay type: functional; procedure, shortened: as §1
HOP-62 = experiment: Anticancer activity against human HOP-62 cells assessed as cell growth inhibition incubated for 48 hrs by SRB method; assay type: functional; procedure, shortened: as §1
OV-MD-231 [2] = experiment: Inhibition of NFkB binding with DNA in human […] cells assessed as reduction in NFkB-DNA binding at 2 uM measured over 3 hrs by electrophoretic mobility shift assay; assay type: cell-based
Procedure, shortened: (§2)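 Cells were exposed to 0.5 and 2.0 μM for 3 h. EMSA was run on whole-cell lysates with 32P-labelled probes carrying NF-κB binding sites, and an SP-1 probe served as the specificity control.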

U-251 = experiment: Anticancer activity against human U-251 cells assessed as cell growth inhibition incubated for 48 hrs by SRB method; assay type: functional
Procedure, shortened: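 NCI-60 panel, SRB assay. Cells grown in RPMI 1640 with 5% FBS and 2 mM L-glutamine, seeded at 5,000–40,000 cells/well depending on doubling time, and preincubated 24 h at 37 °C with 5% CO2. Time-zero plates were TCA-fixed. Compounds came from DMSO stocks and were tested at 100 μM, 10 μM, 1 μM, 0.1 μM and 10 nM for 48 h. Cells were fixed with cold TCA and stained with 0.4% SRB, and the dye was solubilized in 10 mM Tris base with A515 read.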

[3] = molecular target: Inhibitor of nuclear factor kappa-B kinase subunit alpha (Homo sapiens) (UniProt O15111); experiment: Inhibition of TNFalpha-induced IkKalpha in human SUM149PT cells at 0.5 to 2 uM by ELISA assay; assay type: cell-based; conditions: dose 0.5-2 µM
Chain of Inhibitor of nuclear factor kappa-B kinase subunit alpha (Homo sapiens) (O15111 whole entry): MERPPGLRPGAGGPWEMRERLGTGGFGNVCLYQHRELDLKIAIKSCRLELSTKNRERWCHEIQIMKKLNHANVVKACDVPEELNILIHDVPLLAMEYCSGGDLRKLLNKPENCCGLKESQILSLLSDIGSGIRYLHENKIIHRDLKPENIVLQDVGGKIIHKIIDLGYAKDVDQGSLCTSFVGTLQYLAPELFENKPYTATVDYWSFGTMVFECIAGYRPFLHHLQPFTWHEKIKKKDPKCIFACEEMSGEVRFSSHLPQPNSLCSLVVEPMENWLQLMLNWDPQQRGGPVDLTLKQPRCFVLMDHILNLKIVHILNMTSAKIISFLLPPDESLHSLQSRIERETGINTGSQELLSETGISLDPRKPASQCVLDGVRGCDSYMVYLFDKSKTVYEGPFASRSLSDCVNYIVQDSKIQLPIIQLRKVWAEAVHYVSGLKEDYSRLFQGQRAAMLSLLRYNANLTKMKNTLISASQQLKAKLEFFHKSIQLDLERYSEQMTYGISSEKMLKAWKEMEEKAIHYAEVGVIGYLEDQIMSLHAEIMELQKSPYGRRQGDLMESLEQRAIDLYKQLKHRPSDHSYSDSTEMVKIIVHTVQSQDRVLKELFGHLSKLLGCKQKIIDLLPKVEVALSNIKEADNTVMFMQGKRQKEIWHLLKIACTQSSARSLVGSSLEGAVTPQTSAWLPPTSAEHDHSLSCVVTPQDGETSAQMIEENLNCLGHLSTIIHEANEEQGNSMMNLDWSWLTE

TMD-231 = experiment: Antiproliferative activity against human TMD-231 cells assessed as inhibition of cell proliferation at 0.5 to 5 uM measured over 4 to 5 days by bromodeoxyuridine incorporation assay; assay type: functional, cell-based; conditions: dose 0.5-5 µM, time 4-5 day
Procedure, shortened: (§3)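 Seeded at 500–1000 cells/well, with treatment started one day after plating. Cells were exposed to a range of concentrations for 4–5 days, six wells per condition, and proliferation was read by BrdU incorporation ELISA. Data average two experiments of six technical replicates, and 2–4 biological replicates were run.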

K562 = experiment: Anticancer activity against human K562 cells assessed as cell growth inhibition incubated for 48 hrs by SRB method; assay type: functional
HCT-15 = experiment: Anticancer activity against human HCT-15 cells assessed as cell growth inhibition incubated for 48 hrs by SRB method; assay type: functional; procedure, shortened: as §1
[4] = molecular target: Nuclear factor NF-kappa-B p100 subunit (Homo sapiens) (UniProt Q00653); experiment: Inhibition of NFkB binding with DNA in human SUM149PT cells assessed as reduction in NFkB-DNA binding at 2 uM measured over 3 hrs by electrophoretic mobility shift assay; assay type: cell-based; procedure, shortened: as §2
Chain of Nuclear factor NF-kappa-B p100 subunit (Homo sapiens) (Q00653 whole entry): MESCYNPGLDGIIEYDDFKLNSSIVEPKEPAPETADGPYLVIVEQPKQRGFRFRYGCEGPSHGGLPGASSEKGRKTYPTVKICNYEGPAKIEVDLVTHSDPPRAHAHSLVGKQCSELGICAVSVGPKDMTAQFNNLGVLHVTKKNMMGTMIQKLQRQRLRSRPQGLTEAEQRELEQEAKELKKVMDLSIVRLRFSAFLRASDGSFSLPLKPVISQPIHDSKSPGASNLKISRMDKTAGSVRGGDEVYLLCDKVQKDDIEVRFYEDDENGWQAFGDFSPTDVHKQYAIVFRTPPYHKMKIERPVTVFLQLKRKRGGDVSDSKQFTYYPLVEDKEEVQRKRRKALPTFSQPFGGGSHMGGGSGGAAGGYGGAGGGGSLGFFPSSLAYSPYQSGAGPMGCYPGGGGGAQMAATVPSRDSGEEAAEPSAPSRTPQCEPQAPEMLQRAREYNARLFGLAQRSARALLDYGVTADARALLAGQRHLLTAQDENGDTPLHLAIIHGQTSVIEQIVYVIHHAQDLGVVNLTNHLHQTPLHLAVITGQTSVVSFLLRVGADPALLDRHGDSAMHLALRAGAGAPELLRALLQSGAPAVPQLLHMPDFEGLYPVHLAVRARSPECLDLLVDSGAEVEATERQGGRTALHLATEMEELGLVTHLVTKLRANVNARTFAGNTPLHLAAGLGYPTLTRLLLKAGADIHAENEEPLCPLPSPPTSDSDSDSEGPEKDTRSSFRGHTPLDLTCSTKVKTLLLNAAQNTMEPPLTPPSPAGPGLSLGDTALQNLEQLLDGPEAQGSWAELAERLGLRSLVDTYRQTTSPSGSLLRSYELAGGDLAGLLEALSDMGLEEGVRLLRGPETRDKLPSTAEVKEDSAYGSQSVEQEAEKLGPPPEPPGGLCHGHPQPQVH

MOLT-4 = experiment: Anticancer activity against human MOLT-4 assessed as cell growth inhibition incubated for 48 hrs by SRB method; assay type: functional
[5] = molecular target: Transcription factor p65 (Homo sapiens) (UniProt Q04206); experiment: Inhibition of TNFalpha-induced phosphorylation of p65 in human SUM149PT cells at 2 uM by ELISA assay; assay type: cell-based
OV-MD-231 [6] = experiment: Antiproliferative activity against human OV-MD-231 cells assessed as inhibition of cell proliferation at 0.5 to 5 uM measured over 4 to 5 days by bromodeoxyuridine incorporation assay; assay type: functional, cell-based; conditions: dose 0.5-5 µM, time 4-5 day; procedure, shortened: as §3
Malme-3M = experiment: Anticancer activity against human MALME-3M cells assessed as cell growth inhibition incubated for 48 hrs by SRB method; assay type: functional
[7] = molecular target: Inhibitor of nuclear factor kappa-B kinase subunit beta (Homo sapiens) (UniProt O14920); experiment: Inhibition of IKKbeta-mediated NFkappaB activation in human M9-ENL1 cells assessed as inhibition of phosphorylation of p65 at SER-536 residue at 2.5 to 10 uM by immunoblotting analysis; assay type: cell-based; conditions: dose 2.5-10 µM
Chain of Inhibitor of nuclear factor kappa-B kinase subunit beta (Homo sapiens) (O14920 whole entry): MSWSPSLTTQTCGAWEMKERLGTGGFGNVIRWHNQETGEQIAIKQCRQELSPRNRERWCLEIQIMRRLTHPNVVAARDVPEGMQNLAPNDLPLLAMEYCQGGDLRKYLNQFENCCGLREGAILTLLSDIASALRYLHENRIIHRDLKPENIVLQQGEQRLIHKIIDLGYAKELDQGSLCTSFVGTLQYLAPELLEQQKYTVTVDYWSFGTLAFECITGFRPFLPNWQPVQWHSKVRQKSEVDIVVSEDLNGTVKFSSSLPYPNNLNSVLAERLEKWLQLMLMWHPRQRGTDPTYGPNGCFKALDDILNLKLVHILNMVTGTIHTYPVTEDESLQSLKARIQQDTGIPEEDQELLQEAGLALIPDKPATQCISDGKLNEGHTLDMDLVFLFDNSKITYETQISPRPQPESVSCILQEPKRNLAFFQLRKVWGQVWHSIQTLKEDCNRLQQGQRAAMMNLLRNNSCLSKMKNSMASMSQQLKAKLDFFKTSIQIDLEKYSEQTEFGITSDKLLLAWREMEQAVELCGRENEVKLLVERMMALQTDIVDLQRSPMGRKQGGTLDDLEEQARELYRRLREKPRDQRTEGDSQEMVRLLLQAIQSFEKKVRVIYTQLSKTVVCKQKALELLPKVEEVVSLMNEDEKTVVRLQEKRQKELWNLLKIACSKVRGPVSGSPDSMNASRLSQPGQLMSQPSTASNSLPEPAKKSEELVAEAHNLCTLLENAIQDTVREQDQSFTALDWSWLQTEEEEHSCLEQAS
Procedure, shortened: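 Primary M9-ENL AML cells were exposed for 6 h to 2.5, 5.0 and 10 μM, with PTL as reference. Lysates were run on 8–10% SDS-PAGE and transferred to PVDF. Blots were blocked in 5% milk/TBST and probed for phospho-p65 (Ser536). Analyses were done in triplicate.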

SUM149PT = experiment: Antiproliferative activity against human SUM149PT cells assessed as inhibition of cell proliferation measured over 4 to 5 days by bromodeoxyuridine incorporation assay; assay type: functional, cell-based; procedure, shortened: as §3
MDA-MB-435 = experiment: Anticancer activity against human MDA-MB-435 cells assessed as cell growth inhibition incubated for 48 hrs by SRB method; assay type: functional; procedure, shortened: as §1
HCC 2998 = experiment: Anticancer activity against human HCC 2998 cells assessed as cell growth inhibition incubated for 48 hrs by SRB method; assay type: functional; procedure, shortened: as §1
DU-145 = experiment: Anticancer activity against human DU-145 cells assessed as cell growth inhibition incubated for 48 hrs by SRB method; assay type: functional; procedure, shortened: as §1
NCI-H322M = experiment: Anticancer activity against human NCI-H322M cells assessed as cell growth inhibition incubated for 48 hrs by SRB method; assay type: functional; procedure, shortened: as §1
OVCAR-3 = experiment: Anticancer activity against human OVCAR-3 cells assessed as cell growth inhibition incubated for 48 hrs by SRB method; assay type: functional; procedure, shortened: as §1

SMILES: C=C1C(=O)O[C@H]2[C@H]1CC/C(COC(=O)NCc1ccc(OC)cc1)=C\CC[C@@]1(C)O[C@@H]21
- GI50 (A498): 1790 nM
- inhibition [1]: Active
- GI50 (IGROV-1): 320 nM
- GI50 (T47D): 790 nM
- GI50 (OVCAR-5): 280 nM
- GI50 (CAKI-1): 720 nM
- GI50 (HOP-62): 4810 nM
- inhibition (OV-MD-231 [2]): inactive
- GI50 (U-251): 960 nM
- inhibition [3]: Active
- inhibition (TMD-231): Active
- GI50 (K562): 370 nM
- GI50 (HCT-15): 240 nM
- inhibition [4]: inactive
- GI50 (MOLT-4): 280 nM
- inhibition [5]: Active
- inhibition (OV-MD-231 [6]): Active
- GI50 (Malme-3M): 200 nM
- inhibition [7]: inactive
- IC50 (SUM149PT): < 1000 nM
- GI50 (MDA-MB-435): 420 nM
- GI50 (HCC 2998): 510 nM
- GI50 (DU-145): 160 nM

SMILES: C=C1C(=O)O[C@H]2[C@H]1CC/C(COC(=O)NCCc1ccc(OC)cc1)=C\CC[C@@]1(C)O[C@@H]21
- GI50 (A498): 10000 nM
- GI50 (IGROV-1): 2490 nM
- GI50 (T47D): 13800 nM
- GI50 (OVCAR-5): 2190 nM
- GI50 (CAKI-1): 4520 nM
- GI50 (HOP-62): 12200 nM
- GI50 (U-251): 11100 nM
- GI50 (NCI-H322M): 12600 nM
- GI50 (K562): 3080 nM
- GI50 (HCT-15): 1740 nM
- GI50 (MOLT-4): 2610 nM
- GI50 (Malme-3M): 2440 nM
- GI50 (MDA-MB-435): 3530 nM
- GI50 (HCC 2998): 2480 nM
- GI50 (DU-145): 1760 nM

SMILES: C=C1C(=O)O[C@H]2[C@H]1CC/C(COC(=O)NCc1cc(OC)cc(OC)c1)=C\CC[C@@]1(C)O[C@@H]21
- GI50 (A498): 2980 nM
- GI50 (IGROV-1): 1540 nM
- GI50 (T47D): 4120 nM
- GI50 (OVCAR-5): 1010 nM
- GI50 (CAKI-1): 2110 nM
- GI50 (HOP-62): 3060 nM
- GI50 (U-251): 3160 nM
- GI50 (NCI-H322M): 4720 nM
- GI50 (K562): 1570 nM
- GI50 (HCT-15): 770 nM
- GI50 (MOLT-4): 2000 nM
- GI50 (Malme-3M): 1860 nM
- GI50 (MDA-MB-435): 1990 nM
- GI50 (HCC 2998): 1940 nM
- GI50 (OVCAR-3): 660 nM
- GI50 (DU-145): 1510 nM

SMILES: C=C1C(=O)O[C@H]2[C@H]1CC/C(COC(=O)NCc1ccccc1OC)=C\CC[C@@]1(C)O[C@@H]21
- GI50 (A498): 2260 nM
- GI50 (IGROV-1): 1480 nM
- GI50 (T47D): 3400 nM
- GI50 (OVCAR-5): 870 nM
- GI50 (CAKI-1): 3230 nM
- GI50 (HOP-62): 3690 nM
- GI50 (U-251): 2200 nM
- GI50 (K562): 820 nM
- GI50 (HCT-15): 1040 nM
- GI50 (MOLT-4): 2530 nM
- GI50 (Malme-3M): 1890 nM
- GI50 (MDA-MB-435): 1700 nM
- GI50 (HCC 2998): 1820 nM
- GI50 (DU-145): 1680 nM
